Assay results taken from PMC11382152 (The Journal of Organic Chemistry, 2024).
In brackets after ≈: the same amount, converted by molar mass.

What was measured:
Experiment in all cases: MIC assay
Format in all cases: cell-based
[1] = system: Staphylococcus epidermidis ATCC 14990; conditions: ATCC14990
How it was run: (§1)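 Test compounds were prepared as trifluoroacetate salts and assayed for MIC against a Gram-positive panel: B. subtilis, S. epidermidis, MSSA and MRSA. E. coli served as the Gram-negative negative-control organism. The natural parent peptide and vancomycin served as positive controls.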

[2] = system: Escherichia coli ATCC 10798; conditions: ATCC10798
How it was run: as §1

[3] = system: Bacillus subtilis ATCC 6051; conditions: ATCC6051
How it was run: as §1

What does the source list for `CN[C@H](CC(C)C)C(=O)N[C@H]1C(=O)N[C@@H](CC(N)=O)C(=O)N[C@H]2C(=O)N[C@H]3C(=O)N[C@H](C(=O)N[C@H](C(=O)O)c4cc(O)cc(O)c4-c4cc3ccc4O)[C@H](O)c3ccc(c(Cl)c3)Oc3cc2cc(c3O[C@@H]2O[C@H](CO)[C@@H](O)[C@H](O)[C@H]2O[C@H]2C[C@](C)(N)[C@H](O)[C@H](C)O2)Oc2ccc(cc2Cl)[C@H]1O` [vancomycin]?
MIC [1]: 2 µg/mL (≈ 1.38 µM); MIC [2]: > 32 µg/mL; MIC [3]: 0.125 to 0.25 µg/mL (≈ 0.0863 to 0.173 µM)
